The subject of assay [1] is Mycobacterium tuberculosis. Briefly: Antibacterial activity against Mycobacterium tuberculosis H37Rv mc2 6230 with Eis C-14T mutation assessed as inhibition of bacterial growth at 100 uM incubated for 1 week by resazurin staining based microdilution method. To be noted: time 1.0 weeks. Format: functional, organism-based. (In general: The colour change of resazurin is a common sign of viable cells or microbes.)

The test system of assay [2] is Mycobacterium tuberculosis. Briefly: Antibacterial activity against Mycobacterium tuberculosis mc2 6230-K204 with Eis C-14T mutation inhibition of bacterial growth at 100 uM incubated for 1 week by resazurin staining based microdilution method. Format: functional, organism-based. To be noted: time 1.0 weeks.
Assay [3] concerns Mycobacterium tuberculosis. In words: Antibacterial activity against Mycobacterium tuberculosis mc2 6230 with Eis C-14T mutation assessed as inhibition of bacterial growth incubated upto 3 weeks hrs by resazurin dye based double-dilution method. Format: functional. Put shortly:
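Double-dilution broth MIC. Media: M. smegmatis, Mueller-Hinton; M. abscessus, 7H9 + 0.05% Tween80 + 0.4% glycerol; mc²6230, 7H9 + 0.05% tyloxapol, 0.5% glycerol, 10% OADC, 0.2% casamino acids, 24 µg/mL pantothenate; other mycobacteria, 7H9 + 0.05% Tween80, 0.4% glycerol, 10% ADC. Inoculum from agar set to 0.5 McFarland, then diluted 1:100.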

In assay [4] the test system is Mycobacterium tuberculosis. In words: Potentiation of kanamycin-induced antibacterial activity against Mycobacterium tuberculosis mc2 6230-K204 with Eis C-14T mutation assessed as kanamycin MIC incubated for 1 week by resazurin staining based microdilution method. Format: functional. The following applies: time 1 weeks. Put shortly:
(§1)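 Microdilution in 7H9 + 10% OADC, 0.5% glycerol, 0.05% tyloxapol, 0.2% casamino acids, 24 µg/mL pantothenate. […] Culture at 0.5 McFarland diluted 1:100 and added. Incubated one week at 37 °C, then 5 µL of 2.5 mg/mL resazurin added, read after two days. Duplicate.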

Assay [5] relates to Mycobacterium tuberculosis. In words: Potentiation of kanamycin-induced antibacterial activity against Mycobacterium tuberculosis H37Rv mc2 6230 with Eis C-14T mutation assessed as kanamycin MIC incubated for 1 week by resazurin staining based microdilution method. To be noted: time 1 weeks. Format: functional. In outline: as §1

Molecules are shown by their SMILES. ≈ marks a conversion by molar mass, not a printed value. Calls of active or inactive are those of the source. The rule behind the calls is not given here.

As a reminder, the MIC is the least concentration at which growth counts as inhibited. In the case of `O=C(CCCN1CC=C(c2ccc(Cl)cc2)CC1)c1ccc(F)cc1`, the inhibition result in assay [1] and in assay [2] was “Active” in each case. For the same molecule, in assay [3], the minimal inhibitory concentration (MIC) was determined as 32 µM (≈ 11.5 µg/mL).
As to `O=C(CCCN1CCC(c2ccc(Cl)cc2)CC1)c1ccc(F)cc1`, the inhibition result in assay [1] and in assay [2] was “Active” throughout. Further, the MIC in assay [3] was found to be 64 µM (≈ 23 µg/mL).
For the molecule `N=C(N)NCCCC(=O)c1ccc(F)cc1`, the MIC was above 10 µg/mL in assay [4], “<=1.25 ug ml-1” in assay [5] and above 64 µM in assay [3].
Consider `O=C(CCCN1CCCCC1)c1ccc(F)cc1` [PRIMAPERONE], for which the MIC in assay [4] is above 10 µg/mL; in assay [5], “<=1.25 ug ml-1”.
Regarding `CC(C)c1ccc(C(=O)CCCN2CCC(O)(c3ccc(Cl)cc3)CC2)cc1`, in assay [3], the MIC was determined as 7.8 µM (≈ 3.12 µg/mL).
Same read-out and setting: in the case of `CC(C)(C)c1ccc(C(=O)CCCN2CCC(O)(c3ccc(Br)cc3)CC2)cc1` it was 4 µM (≈ 1.83 µg/mL); in that of `CCc1ccc(C(=O)CCCN2CCC(O)(c3ccc(Cl)cc3)CC2)cc1`, 15.6 µM (≈ 6.02 µg/mL); in that of `CC(C)(C)c1ccc(C(=O)CCCN2CCC(O)(c3ccc(Cl)cc3)CC2)cc1`, 2 µM (≈ 0.828 µg/mL).
Regarding `O=C(CCCN1CCC(O)CC1)c1ccc(F)cc1`, the MIC is above 10 µg/mL in assay [4] and “<=1.25 ug ml-1” in assay [5].
For the molecule `O=C(CCCN1CCC(O)(c2ccccc2)CC1)c1ccc(F)cc1`, the MIC was above 10 µg/mL in assay [4], “<=1.25 ug ml-1” in assay [5] and above 64 µM in assay [3].
Take `Cc1ccc(C(=O)CCCN2CCC(O)(c3ccc(Cl)cc3)CC2)cc1`: the MIC in assay [3] was 31.3 µM (≈ 11.6 µg/mL).

The values above are taken from ChEMBL document CHEMBL5107950, “Structure-based design of haloperidol analogues as inhibitors of acetyltransferase Eis from Mycobacterium tuberculosis to overcome kanamycin resistance” (RSC Med Chem, 2021).
